What was measured:
CYP3A5 = CYP3A5 (Homo sapiens, UniProt P20815); experiment: Inhibition of human recombinant CYP3A5 expressed in supersomes assessed as decrease in formation of D-luciferin at 1.89 uM using luciferin-IPA as substrate incubated for 10 mins in presence of NADPH by P450-Glo luminescence assay relative to control; details: probe luciferin-IPA
ASPC1 [1] = experiment: Increase in CYP3A4 expression in CRISPR/Cas9-mediated CYP3A5 knock-out and doxycycline-induced CYP3A4 overexpressing human AsPC1 cells at 1 uM after 24 hrs by Western blot analysis; type: ADME, cell-based; details: aspc1, 24 h
Procedure, shortened: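 Overexpression was induced with 100 ng/mL doxycycline. […] Blots were probed with anti-CYP3A4 K03 (also detects CYP3A5) and β-actin, with infrared dye secondaries. Bands were normalized to actin across triplicate gels, with DMSO set as 1.0.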

ASPC1 [2] = experiment: Cytotoxicity against wild type human AsPC1 cells assessed as cell growth; type: cell-based
Procedure, shortened: (§1)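 Cells seeded at 10,000/well. Dox-inducible lines were induced with 100 ng/mL doxycycline, then treated 24 h later with compound at 16 two-fold dilutions (0.0003–10 μM) plus 5 μM midazolam, in 0.66% DMSO final, for 24 h. Phase-contrast confluence imaging followed. Values were normalized to six 0.66% DMSO replicates and fitted with a three-parameter log(inhibitor) vs response curve.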

ASPC1 [3] = experiment: Cytotoxicity against lentiviral pLVX-TRE3G-ZsGreen1-CYP3A5 transduced wild type human AsPC1 cells overexpressing CYP3A5 assessed as cell growth; type: ADME, cell-based; procedure, shortened: as §1
ASPC1 [4] = experiment: Cytotoxicity against doxycycline-induced CYP3A5 overexpressing wild type human AsPC1 cells assessed as cell growth; type: ADME, cell-based; procedure, shortened: as §1
ASPC1 [5] = experiment: Cytotoxicity against CRISPR/Cas9-mediated CYP3A5 knock-out and lentiviral pLVX-TRE3G-ZsGreen1-CYP3A4 transduced human AsPC1 cells overexpressing CYP3A4 assessed as cell growth; type: ADME, cell-based; procedure, shortened: as §1
ASPC1 [6] = experiment: Cytotoxicity against CRISPR/Cas9-mediated CYP3A5 knock-out human AsPC1 cells assessed as cell growth; type: ADME, cell-based; procedure, shortened: as §1
ASPC1 [7] = experiment: Cytotoxicity against CRISPR/Cas9-mediated CYP3A5 knock-out and doxycycline-induced CYP3A4 overexpressing human AsPC1 cells assessed as cell growth; type: ADME, cell-based; procedure, shortened: as §1
ASPC1 [8] = experiment: Cytotoxicity against CRISPR/Cas9-mediated CYP3A5 knock-out and lentiviral pLVX-TRE3G-ZsGreen1-CYP3A5 transduced human AsPC1 cells overexpressing CYP3A5 assessed as cell growth; type: ADME, cell-based; procedure, shortened: as §1
ASPC1 [9] = experiment: Cytotoxicity against CRISPR/Cas9-mediated CYP3A5 knock-out and doxycycline-induced CYP3A5 overexpressing human AsPC1 cells assessed as cell growth; type: ADME, cell-based; procedure, shortened: as §1
Cytochrome P450 3A5 [10] = target: T1, Cytochrome P450 3A5 (Homo sapiens, UniProt P20815); experiment: Binding affinity to heme in His-tagged CYP3A5 (unknown origin) expressed in Escherichia coli DH5alpha assessed as formation of five-coordinate ferric heme iron by measuring type 1 Soret shift from 417 nm (low spin) to 395 nm (high spin) by UV-vis spectrophotometric titration analysis
T1 sequence (P20815 whole entry): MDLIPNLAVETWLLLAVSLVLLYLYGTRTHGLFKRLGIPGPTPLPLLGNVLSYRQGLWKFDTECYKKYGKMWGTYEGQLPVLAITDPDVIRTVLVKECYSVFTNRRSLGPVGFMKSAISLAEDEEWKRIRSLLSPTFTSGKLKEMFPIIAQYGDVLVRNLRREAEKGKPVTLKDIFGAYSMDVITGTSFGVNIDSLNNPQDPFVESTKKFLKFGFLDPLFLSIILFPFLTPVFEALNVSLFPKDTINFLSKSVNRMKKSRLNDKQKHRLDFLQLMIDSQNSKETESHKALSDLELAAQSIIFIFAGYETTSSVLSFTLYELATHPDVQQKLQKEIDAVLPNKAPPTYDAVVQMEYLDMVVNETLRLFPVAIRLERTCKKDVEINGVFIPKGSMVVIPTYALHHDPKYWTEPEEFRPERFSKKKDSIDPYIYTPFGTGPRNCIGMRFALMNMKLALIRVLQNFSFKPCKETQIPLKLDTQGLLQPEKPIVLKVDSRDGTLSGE
Procedure, shortened: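 Purified recombinant His-tagged CYP3A5 titrated with successive ligand additions until heme absorbance stopped changing. The ligand-free spectrum was subtracted to give difference spectra. Peak-minus-trough values were plotted against ligand concentration and fitted to a binding equation for Kd. Wavelength pairs: ΔA 386–418 nm for the type I shift; ΔA 432–410 nm for the type II shift.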

Cytochrome P450 3A5 [11] = target: T1, Cytochrome P450 3A5; experiment: Binding affinity to His-tagged CYP3A5 (unknown origin) expressed in Escherichia coli DH5alpha assessed as five-coordinate HS ferric heme iron state formation with displacement of distal water ligand by EPR spectroscopy
Procedure, shortened: (§2)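 Continuous-wave X-band EPR of purified recombinant enzyme, alone and in complex with ligand. Spectra were compared against the ligand-free form.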

Cytochrome P450 3A4 = Cytochrome P450 3A4 (Homo sapiens, UniProt P08684); experiment: Binding affinity to His-tagged CYP3A4 (unknown origin) expressed in Escherichia coli DH5alpha assessed as induction of HS formation by EPR spectroscopy; type: ADME; procedure, shortened: as §2
Sequence of Cytochrome P450 3A4 (P08684 whole entry): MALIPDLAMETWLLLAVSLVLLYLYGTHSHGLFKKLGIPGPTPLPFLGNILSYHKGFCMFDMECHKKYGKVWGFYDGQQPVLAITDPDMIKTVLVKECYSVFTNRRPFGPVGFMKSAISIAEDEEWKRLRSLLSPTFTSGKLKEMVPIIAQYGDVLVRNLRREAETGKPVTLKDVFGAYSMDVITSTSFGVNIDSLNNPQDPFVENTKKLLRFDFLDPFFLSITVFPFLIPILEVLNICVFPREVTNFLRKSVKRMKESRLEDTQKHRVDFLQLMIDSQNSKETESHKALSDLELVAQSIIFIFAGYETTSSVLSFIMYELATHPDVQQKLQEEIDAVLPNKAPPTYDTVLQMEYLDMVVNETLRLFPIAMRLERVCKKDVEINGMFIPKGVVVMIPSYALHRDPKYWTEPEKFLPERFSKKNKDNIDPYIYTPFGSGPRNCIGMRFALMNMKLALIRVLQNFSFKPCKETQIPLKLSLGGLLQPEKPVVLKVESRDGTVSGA

Sequence of CYP3A5 (P20815 whole entry): as the sequence (P20815 whole entry) above

CC(=O)N1CCN(c2ccc(OCC3COC(Cn4ccnc4)(c4ccc(Cl)cc4Cl)O3)cc2)CC1 (stereo not drawn) [KETOCONAZOLE]
Active: Activity (ASPC1 [1])
100%: inhibition at 10 min, 1.89 µM (CYP3A5)
Non-Toxic: Activity (ASPC1 [2]) | Activity (ASPC1 [3]) | Activity (ASPC1 [4]) | Activity (ASPC1 [5]) | Activity (ASPC1 [6]) | Activity (ASPC1 [7]) | Activity (ASPC1 [8]) | Activity (ASPC1 [9])

Cc1ncc2n1-c1ccc(Cl)cc1C(c1ccccc1F)=NC2 [MIDAZOLAM]
Active: Activity (Cytochrome P450 3A5 [10]) | Activity (Cytochrome P450 3A5 [11]) | Activity (Cytochrome P450 3A4)

Reference: ChEMBL document CHEMBL4321880 (J Med Chem, 2020)
